Results taken from ChEMBL document CHEMBL1154924, “Carbonic anhydrase activators: Activation of the beta-carbonic anhydrase from the pathogenic yeast Candida glabrata with amines and amino acids” (Bioorg Med Chem Lett, 2010).

Legend:
[1] = molecular target: T1, Carbonic anhydrase (Candida glabrata CBS 138) (UniProt Q6FTL6); assay: Activation of Candida glabrata recombinant carbonic anhydrase by stopped flow CO2 hydration method; details: Nakaseomyces glabratus
T1 sequence (whole entry): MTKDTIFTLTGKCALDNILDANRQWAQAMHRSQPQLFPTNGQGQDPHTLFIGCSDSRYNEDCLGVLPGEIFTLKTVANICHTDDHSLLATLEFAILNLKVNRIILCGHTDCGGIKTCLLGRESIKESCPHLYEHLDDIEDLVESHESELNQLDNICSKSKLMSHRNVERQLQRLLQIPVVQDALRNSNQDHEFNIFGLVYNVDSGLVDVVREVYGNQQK
Outline: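 Recombinant yeast enzyme; stopped-flow CO2 hydration at 25 °C in 20 mM Tris (pH 8.3) and 20 mM NaClO4, with 0.2 mM phenol red read at 557 nm over 10 s. CO2 was 1.7–17 mM. Activators came from 10 mM aqueous stocks and were preincubated 15 min at room temperature with enzyme. Uncatalyzed rates were subtracted. KA was fitted from catalytic enhancement versus activator concentration; mean ± standard error of three assays.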

[2] = molecular target: T2, Carbonic anhydrase (Methanobacterium thermoautotrophicum) (UniProt Q50565); assay: Activation of archaea Methanobacterium thermoautotrophicum recombinant carbonic anhydrase by stopped flow CO2 hydration method; details: Methanothermobacter thermautotrophicus
T2 sequence (whole entry): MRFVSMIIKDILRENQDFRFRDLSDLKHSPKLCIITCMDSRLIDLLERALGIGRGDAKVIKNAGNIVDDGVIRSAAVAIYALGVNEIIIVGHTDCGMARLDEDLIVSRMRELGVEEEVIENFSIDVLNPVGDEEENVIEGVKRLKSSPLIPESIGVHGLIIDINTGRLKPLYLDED

NCCc1c[nH]cn1 = details: Homo sapiens
[3] = molecular target: Carbonic anhydrase 2 (Homo sapiens) (UniProt P00918); assay: Activation of human recombinant carbonic anhydrase isoenzyme 2 by stopped flow CO2 hydration method
[4] = molecular target: T3, Carbonic anhydrase (Saccharomyces cerevisiae S288c) (UniProt P53615); assay: Activation of Saccharomyces cerevisiae recombinant Nce103p by stopped flow CO2 hydration method
T3 sequence (whole entry): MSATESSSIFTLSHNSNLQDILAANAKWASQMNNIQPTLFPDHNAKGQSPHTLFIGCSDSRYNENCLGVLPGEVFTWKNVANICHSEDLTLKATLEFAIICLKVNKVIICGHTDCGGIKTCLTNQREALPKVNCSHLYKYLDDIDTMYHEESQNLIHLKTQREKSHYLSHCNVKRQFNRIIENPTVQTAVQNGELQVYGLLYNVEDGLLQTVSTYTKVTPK

Row | Compound | Ka [1] [µM] | Ka [2] [µM] | Km (NCCc1c[nH]cn1) [mM] | Ka [3] [µM] | Ka [4] [µM]
1 | NCCN1CCOCC1 | 10.1 | 18.5 | – | – | –
2 | NCc1ccccn1 | 15 | 18.7 | – | – | –
3 | NCCc1ccccn1 | 16.3 | 40 | – | – | –
4 | NCCc1ccc(O)c(O)c1 | 27.6 | 51 | – | – | –
5 | NCCc1c[nH]cn1 | 27.4 | 76 | – | – | –
6 | N[C@@H](Cc1c[nH]c2ccccc12)C(=O)O | 22.8 | 16.9 | – | – | –
7 | NCCN1CCNCC1 | 14.9 | 13.8 | – | – | –
8 | N[C@H](Cc1c[nH]cn1)C(=O)O | 21.2 | 57 | – | – | –
9 | Nc1ccc(C[C@H](N)C(=O)O)cc1 | 31.6 | 89 | – | – | –
10 | N[C@@H](Cc1ccc(O)cc1)C(=O)O | 9.5 | 10.5 | – | – | –
11 | NCCc1c[nH]c2ccc(O)cc12 | 16.7 | 62 | – | – | –
12 | Carbonic anhydrase 2 (Homo sapiens) (from UniProt P00918) | – | – | 9.3 | – | –
13 | N[C@@H](Cc1ccc(O)c(O)c1)C(=O)O | 23.3 | 11.4 | – | – | –
14 | CNC[C@@H](O)c1ccc(O)c(O)c1 | 10.8 | 11.5 | – | – | –
15 | N[C@H](Cc1c[nH]c2ccccc12)C(=O)O | 12.1 | 41 | – | – | –
16 | N[C@@H](Cc1c[nH]cn1)C(=O)O | 37 | 69 | – | – | –
17 | N[C@H](Cc1ccc(O)c(O)c1)C(=O)O | 15.1 | 15.6 | – | – | –
18 | N[C@H](Cc1ccc(O)cc1)C(=O)O | 7.1 | 19.2 | – | 0.058 | 84
